According to ChEMBL document CHEMBL4152296, “Synthesis, biological evaluation and molecular modeling of novel azaspiro dihydrotriazines as influenza virus inhibitors targeting the host factor dihydrofolate reductase (DHFR)” (Eur J Med Chem, 2018):
Activity calls are given as the source filed them. No cut-off for these calls is given here.

Assays:
Influenza A virus = assay: Antiviral activity against Influenza A virus (A/Puerto Rico/8/34(H1N1)) infected in MDCK cells assessed as protection against virus-induced reduction in cell viability after 3 to 6 days by MTS assay; assay type: functional, organism-based; conditions: A/Puerto Rico/8/1934(H1N1)
How it was run: (§1)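 MDCK cells seeded at 9000/well and infected one day later (semiconfluent) with 100 CCID50 virus. Medium was FCS-free Ultra MDCK with 2 μg/mL TPCK-trypsin. Serial five-fold compound dilutions (top 100 μM) were added with the virus, followed by 3–6 days at 35 °C. MTS read-out gave % protection versus virus and mock controls. EC50 was interpolated from semi-log curves; mean of two or three experiments.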

Influenza B virus = assay: Antiviral activity against Influenza B virus B/Ned/537/05 infected in MDCK cells assessed as protection against virus-induced reduction in cell viability after 3 to 6 days by MTS assay; assay type: functional, organism-based; conditions: B/Ned/537/05, MDCK; how it was run: as §1
[1] = Cytotoxicity against MDCK cells assessed as alterations in normal cell morphology measured after 3 to 6 days by microscopic analysis; assay type: cell-based, Canis lupus familiaris; conditions: dog
How it was run: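 Uninfected MDCK cultures in FCS-free Ultra MDCK medium with trypsin received five-fold compound dilutions (up to […]) for 3–6 days at 35 °C. Microscopy scored morphology, and MCC was taken as the lowest concentration causing minimal rounding, shrinking or lysis.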

MDCK = assay: Cytotoxicity against MDCK cells assessed as reduction in cell viability measured after 3 to 6 days by MTS assay; assay type: cell-based, Canis lupus familiaris; conditions: dog
How it was run: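 Mock-infected MDCK plates were run in parallel (FCS-free Ultra MDCK medium with TPCK-trypsin) with serial five-fold dilutions up to […], 35 °C for 3–6 days. CC50 was interpolated from semi-log dose-response curves; mean of two or three experiments.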

[2] = test system: Respiratory syncytial virus; assay: Antiviral activity against Respiratory syncytial virus Long infected in human HeLa cells assessed as inhibition of virus-induced cytopathic effect after 3 to 6 days by MTS based microscopy; assay type: functional, organism-based
[3] = Cytotoxicity against human HeLa cells assessed as alterations in normal cell morphology measured after 3 to 6 days by microscopic analysis; assay type: cell-based
How it was run: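 Mock-infected HeLa cultures in 2% FCS medium received serial five-fold dilutions […] for 3–6 days at 37 °C. MCC was the lowest concentration giving microscopically visible minimal change in cell morphology (rounding, shrinking, lysis).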

Vero = assay: Cytotoxicity against African green monkey Vero cells assessed as reduction in cell viability measured after 3 to 6 days by MTS assay; assay type: cell-based; conditions: chlorocebus sabaeus
Human alphaherpesvirus 1 = assay: Antiviral activity against Herpes simplex virus type 1 infected in human HEL299 cells assessed as inhibition of virus-induced cytopathic effect after 3 to 6 days by MTS assay; assay type: functional, organism-based
Human alphaherpesvirus 2 = assay: Antiviral activity against Herpes simplex virus type 2 infected in human HEL299 cells assessed as inhibition of virus-induced cytopathic effect after 3 to 6 days by MTS assay; assay type: functional, organism-based
Vaccinia virus = assay: Antiviral activity against Vaccinia virus infected in human HEL299 cells assessed as inhibition of virus-induced cytopathic effect after 3 to 6 days by MTS assay; assay type: functional, organism-based; conditions: Orthopoxvirus vaccinia
Human adenovirus 2 = assay: Antiviral activity against Human adenovirus type 2 infected in human HEL299 cells assessed as inhibition of virus-induced cytopathic effect after 3 to 6 days by MTS assay; assay type: functional, organism-based
[4] = test system: Human immunodeficiency virus; assay: Antiviral activity against HIV; assay type: functional, organism-based
Human coronavirus 229E = assay: Antiviral activity against Human coronavirus 229E infected in human HEL299 cells assessed as inhibition of virus-induced cytopathic effect after 3 to 6 days by MTS assay; assay type: functional, organism-based
Human respirovirus 3 = assay: Antiviral activity against Parainfluenza virus 3 infected in African green monkey Vero cells assessed as inhibition of virus-induced cytopathic effect after 3 to 6 days by MTS assay; assay type: functional, organism-based
[5] = test system: Vesicular stomatitis virus; assay: Antiviral activity against Vesicular stomatitis virus infected in human HEL299 cells assessed as inhibition of virus-induced cytopathic effect after 3 to 6 days by MTS assay; assay type: functional, organism-based
Sindbis virus = assay: Antiviral activity against Sindbis virus infected in African green monkey Vero cells assessed as inhibition of virus-induced cytopathic effect after 3 to 6 days by MTS assay; assay type: functional, organism-based
Yellow fever virus = assay: Antiviral activity against Yellow fever virus infected in African green monkey Vero cells assessed as inhibition of virus-induced cytopathic effect after 3 to 6 days by MTS assay; assay type: functional, organism-based
Punta Toro virus = assay: Antiviral activity against Punta Toro virus infected in African green monkey Vero cells assessed as inhibition of virus-induced cytopathic effect after 3 to 6 days by MTS assay; assay type: functional, organism-based
Coxsackievirus B4 = assay: Antiviral activity against Coxsackie B4 virus infected in human HeLa cells assessed as inhibition of virus-induced cytopathic effect after 3 to 6 days by MTS assay; assay type: functional, organism-based
[6] = test system: Mammalian orthoreovirus 1; assay: Antiviral activity against Reovirus-1 infected in African green monkey Vero cells assessed as inhibition of virus-induced cytopathic effect after 3 to 6 days by MTS assay; assay type: functional, organism-based

Structure (SMILES)	EC50 (Influenza A virus)	EC50 (Influenza B virus)	MCC [1]	CC50 (MDCK)	EC50 [2]	MCC [3]	Activity (Vero)	Activity (Human alphaherpesvirus 1)	Activity (Human alphaherpesvirus 2)	Activity (Vaccinia virus)	Activity (Human adenovirus 2)	Activity [4]	Activity (Human coronavirus 229E)	Activity (Human respirovirus 3)	Activity [5]	Activity (Sindbis virus)	Activity (Yellow fever virus)	Activity (Punta Toro virus)	Activity (Coxsackievirus B4)	Activity [6]
Cl.NC1=NC2(CCCN(Cc3ccccc3)C2)N(c2ccc(Cl)cc2)C(N)=N1 (stereo not given)	> 100 µM	> 100 µM	100 µM	45 µM	> 100 µM	100 µM	Non-Toxic	inactive	inactive	inactive	inactive	inactive	inactive	inactive	inactive	inactive	inactive	inactive	inactive	inactive
NC1=NC2(CCN(C(=O)C3CCC3)CC2)N(c2cccc(Cl)c2)C(N)=N1	35 µM	7.7 µM	≥ 20 µM	> 100 µM	> 100 µM	> 100 µM	Non-Toxic	inactive	inactive	inactive	inactive	inactive	inactive	inactive	inactive	inactive	inactive	inactive	inactive	inactive
CCCN1C(N)=NC(N)=NC12CCN(C(=O)NCCC(=O)OCC)CC2	> 100 µM	> 100 µM	> 100 µM	> 100 µM	> 100 µM	> 100 µM	Non-Toxic	inactive	inactive	inactive	inactive	inactive	inactive	inactive	inactive	inactive	inactive	inactive	inactive	inactive
Cl.NC1=NC2(CCCN(Cc3ccccc3)C2)N(c2ccccc2)C(N)=N1 (stereo not given)	> 100 µM	> 100 µM	> 100 µM	> 100 µM	> 100 µM	> 100 µM	Non-Toxic	inactive	inactive	inactive	inactive	inactive	inactive	inactive	inactive	inactive	inactive	inactive	inactive	inactive
COCCN1C(N)=NC(N)=NC12CCN(C(=O)c1cccn1C)CC2	> 100 µM	> 100 µM	> 100 µM	> 100 µM	> 100 µM	> 100 µM	Non-Toxic	inactive	inactive	inactive	inactive	inactive	inactive	inactive	inactive	inactive	inactive	inactive	inactive	inactive
COc1cccc(N2C(N)=NC(N)=NC23CCN(C(=O)OC(C)(C)C)CC3)c1	87 µM	39 µM	≥ 100 µM	> 100 µM	> 100 µM	> 100 µM	Non-Toxic	inactive	inactive	inactive	inactive	inactive	inactive	inactive	inactive	inactive	inactive	inactive	inactive	inactive
COCCN1C(N)=NC(N)=NC12CCN(S(=O)(=O)c1ccccc1)CC2	> 100 µM	> 100 µM	> 100 µM	> 100 µM	> 100 µM	> 100 µM	Non-Toxic	inactive	inactive	inactive	inactive	inactive	inactive	inactive	inactive	inactive	inactive	inactive	inactive	inactive
COc1cccc(N2C(N)=NC(N)=NC23CCNCC3)c1	> 100 µM	> 100 µM	> 100 µM	> 100 µM	> 100 µM	> 100 µM	Non-Toxic	inactive	inactive	inactive	inactive	inactive	inactive	inactive	inactive	inactive	inactive	inactive	inactive	inactive
CCCN1C(N)=NC(N)=NC12CCN(S(=O)(=O)CCC)CC2	> 100 µM	> 100 µM	> 100 µM	> 100 µM	> 100 µM	> 100 µM	Non-Toxic	inactive	inactive	inactive	inactive	inactive	inactive	inactive	inactive	inactive	inactive	inactive	inactive	inactive
CC(C)(C)OC(=O)N1CCC2(CC1)N=C(N)N=C(N)N2c1cccc(Cl)c1	11 µM	24 µM	≥ 20 µM	> 100 µM	> 100 µM	> 100 µM	Non-Toxic	inactive	inactive	inactive	inactive	inactive	inactive	inactive	inactive	inactive	inactive	inactive	inactive	inactive
CCCCC(=O)N1CCC2(CC1)N=C(N)N=C(N)N2c1cccc(OC)c1	> 100 µM	28 µM	≥ 100 µM	> 100 µM	> 100 µM	> 100 µM	Non-Toxic	inactive	inactive	inactive	inactive	inactive	inactive	inactive	inactive	inactive	inactive	inactive	inactive	inactive
